What was measured:
Enterococcus faecalis [1] = experiment: Bactericidal activity against 14 hrs peripheral compartment culture samples of Enterococcus faecalis ATCC 29212 in two-compartment pharmacokinetic/pharmacodynamic model assessed as effect on bacterial count at 200 mg, bid administered as 0.5 hr infusion; assay type: functional
How it was run: (§1)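 An 18-h culture concentrated 50-fold was injected into the peripheral compartment 3 h pre-sampling (~10^8 CFU/ml E. faecalis, 10^9 S. aureus). Counts came from dilution plating (detection limit 2–3 log10 CFU/ml), expressed as Δlog CFU/ml from treatment start. Run in duplicate.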

[2] = Mean residence time in two-compartment pharmacokinetic/pharmacodynamic model at 200 mg, bid administered as 0.5 hrs infusion; assay type: ADME, organism-based; conditions: iv
Enterococcus faecalis [3] = experiment: ABBC (0 to 24 hrs) in Enterococcus faecalis Ef1497 in two-compartment pharmacokinetic/pharmacodynamic model at 800 mg, bid administered as 0.5 hr infusion for 2 days; assay type: functional
How it was run: (§2)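 Hollow-fibre two-compartment model in cation-adjusted, protein-free MH broth at 37°C. Human total-plasma linezolid profile simulated as 0.5-h infusion every 12 h for 48 h. Concentrated 18-h culture injected into the peripheral compartment 3 h before first sample, giving about 10^8 (E. faecalis) or 10^9 (S. aureus) CFU/ml. Viable counts by dilution plating over 0–24 h. Area indices calculated versus growth control curve. Duplicate runs.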

[4] = Apparent volume of distribution in two-compartment pharmacokinetic/pharmacodynamic model at 800 mg, bid administered as 0.5 hr infusion over 24 hrs; assay type: ADME, organism-based; conditions: in vivo, iv
Enterococcus faecalis [5] = experiment: Bactericidal activity against 1 hr peripheral compartment culture samples of Enterococcus faecalis Ef1497 in two-compartment pharmacokinetic/pharmacodynamic model assessed as effect on bacterial count at 600 mg, bid administered as 0.5 hr infusion; assay type: functional
How it was run: (§3)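 Two-compartment hollow-fibre model in cation-adjusted, protein-free MH broth, 37°C. Linezolid given as simulated 0.5-h infusion twice daily. Inoculum grown 18 h, concentrated 50-fold and placed in the peripheral compartment 3 h before t0. Peripheral samples at set times counted by dilution plating. First 10-fold dilution not plated, limiting detection to 2–3 log10 CFU/ml. Δlog CFU/ml taken from t0 count. Duplicates.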

[6] = AUC in two-compartment pharmacokinetic/pharmacodynamic model at 600 mg, bid administered as 0.5 hrs infusion; assay type: ADME; conditions: iv
[7] = Cmax in two-compartment pharmacokinetic/pharmacodynamic model at 600 mg, bid administered as 0.5 hrs infusion; assay type: ADME, organism-based; set-up: dose 600 mg; conditions: iv
[8] = Cmax in two-compartment pharmacokinetic/pharmacodynamic model at 800 mg, bid administered as 0.5 hrs infusion; assay type: ADME, organism-based; set-up: dose 800 mg; conditions: iv
Enterococcus faecalis [9] = experiment: T>MIC in Enterococcus faecalis Ef1497 MutM3 in two-compartment pharmacokinetic/pharmacodynamic model at 200 mg, bid administered as 0.5 hr infusion for 2 days; assay type: functional
Enterococcus faecalis [10] = experiment: Bactericidal activity against 12.5 hrs peripheral compartment culture samples of Enterococcus faecalis ATCC 29212 in two-compartment pharmacokinetic/pharmacodynamic model assessed as effect on bacterial count at 200 mg, bid administered as 0.5 hr infusion; assay type: functional; how it was run: as §1
Staphylococcus aureus [11] = experiment: Bactericidal activity against 1 hr peripheral compartment culture samples of Staphylococcus aureus RN4220 MutS2 in two-compartment pharmacokinetic/pharmacodynamic model assessed as effect on bacterial count at 600 mg, bid administered as 0.5 hr infusion; assay type: functional; how it was run: as §3
Enterococcus faecalis [12] = experiment: Bactericidal activity against 0.5 hrs peripheral compartment culture samples of Enterococcus faecalis ATCC 29212 in two-compartment pharmacokinetic/pharmacodynamic model assessed as effect on bacterial count at 600 mg, bid administered as 0.5 hr infusion; assay type: functional; how it was run: as §3
[13] = Apparent volume of distribution in two-compartment pharmacokinetic/pharmacodynamic model at 400 mg, bid administered as 0.5 hrs infusion; assay type: ADME, organism-based; conditions: iv
[14] = Tmax in two-compartment pharmacokinetic/pharmacodynamic model at 200 mg, bid administered as 0.5 hrs infusion; assay type: ADME, organism-based; conditions: iv
How it was run: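 Two-compartment in vitro hollow-fibre model in cation-adjusted, protein-free Mueller-Hinton broth at 37°C. Human total-plasma linezolid profile simulated as 0.5-h infusion every 12 h for 48 h, computer-controlled syringe pump into central compartment. […] Peripheral samples assayed by validated HPLC-UV (quantification limit 0.39 μg/ml). Tmax read directly from concentration-time profiles. Run in duplicate.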

Enterococcus faecalis [15] = experiment: Bactericidal activity against 12.5 hrs peripheral compartment culture samples of Enterococcus faecalis Ef1497 MutM3 in two-compartment pharmacokinetic/pharmacodynamic model assessed as effect on bacterial count at 600 mg, bid administered as 0.5 hr infusion; assay type: functional; how it was run: as §1
Enterococcus faecalis [16] = experiment: Bactericidal activity against 48 hrs peripheral compartment culture samples of Enterococcus faecalis Ef1497 MutM3 in two-compartment pharmacokinetic/pharmacodynamic model assessed as effect on bacterial count at 600 mg, bid administered as 0.5 hr infusion; assay type: functional; how it was run: as §1
Staphylococcus aureus [17] = experiment: Bactericidal activity against 1 hr peripheral compartment culture samples of Staphylococcus aureus RN4220 in two-compartment pharmacokinetic/pharmacodynamic model assessed as effect on bacterial count at 600 mg, bid administered as 0.5 hr infusion; assay type: functional; how it was run: as §3
Enterococcus faecalis [18] = experiment: T>MIC in Enterococcus faecalis ATCC 29212 in two-compartment pharmacokinetic/pharmacodynamic model at 200 mg, bid administered as 0.5 hr infusion for 2 days; assay type: functional
[19] = Volume of distribution at steady state in two-compartment pharmacokinetic/pharmacodynamic model at 800 mg, bid administered as 0.5 hr infusion over 24 hrs; assay type: ADME, organism-based; conditions: iv, read-out: Vdss
in vivo = conditions: iv, 600 mg
[20] = Volume of distribution at steady state in two-compartment pharmacokinetic/pharmacodynamic model bid administered as 0.5 hr infusion over 24 hrs; conditions: in vivo, iv; read-out: Vdss
Enterococcus faecalis [21] = experiment: ABBC (0 to 24 hrs) in Enterococcus faecalis Ef1497 in two-compartment pharmacokinetic/pharmacodynamic model at 600 mg, bid administered as 0.5 hr infusion for 2 days; assay type: functional; how it was run: as §2
Staphylococcus aureus [22] = experiment: Bactericidal activity against 14 hrs peripheral compartment culture samples of Staphylococcus aureus RN4220 in two-compartment pharmacokinetic/pharmacodynamic model assessed as effect on bacterial count at 600 mg, bid administered as 0.5 hr infusion; assay type: functional; how it was run: as §1
Staphylococcus aureus [23] = experiment: Bactericidal activity against 13 hrs peripheral compartment culture samples of Staphylococcus aureus RN4220 MutS2 in two-compartment pharmacokinetic/pharmacodynamic model assessed as effect on bacterial count at 600 mg, bid administered as 0.5 hr infusion; assay type: functional; how it was run: as §1
Enterococcus faecalis [24] = experiment: Bactericidal activity against 13 hrs peripheral compartment culture samples of Enterococcus faecalis Ef1497 MutM3 in two-compartment pharmacokinetic/pharmacodynamic model assessed as effect on bacterial count at 600 mg, bid administered as 0.5 hr infusion; assay type: functional; how it was run: as §1
[25] = test system: Staphylococcus aureus subsp. aureus RN4220; experiment: AUBC (0 to 24 hrs) in Staphylococcus aureus RN4220 in two-compartment pharmacokinetic/pharmacodynamic model at 600 mg, bid administered as 0.5 hr infusion for 2 days; assay type: functional; how it was run: as §2
[26] = test system: Staphylococcus aureus subsp. aureus RN4220; experiment: T>MIC in Staphylococcus aureus RN4220 MutS2 in two-compartment pharmacokinetic/pharmacodynamic model at 600 mg, bid administered as 0.5 hr infusion for 2 days; assay type: functional
[27] = Cmax in two-compartment pharmacokinetic/pharmacodynamic model at 200 mg, bid administered as 0.5 hrs infusion; assay type: ADME, organism-based; set-up: dose 200 mg; conditions: iv

CC(=O)NC[C@H]1CN(c2ccc(N3CCOCC3)c(F)c2)C(=O)O1 [LINEZOLID]
log10CFU/ml (Enterococcus faecalis [1]): 0.55
MRT [2]: 8.65 h
ABBC (Enterococcus faecalis [3]): 3.6 log10CFU/ml.hr
Vd [4]: 102 L
log10CFU/ml (Enterococcus faecalis [5]): -0.05
AUC at 0.5 h [6]: 43000 ng·h/mL
Cmax [7]: 13400 ng/mL
Cmax [8]: 19200 ng/mL
fT>MIC (Enterococcus faecalis [9]): 0%
log10CFU/ml (Enterococcus faecalis [10]): 0.26
log10CFU/ml (Staphylococcus aureus [11]): 0.02
log10CFU/ml (Enterococcus faecalis [12]): 0.04
Vd [13]: 130 L
Tmax [14]: 0.5 h
log10CFU/ml (Enterococcus faecalis [15]): 0.22
log10CFU/ml (Enterococcus faecalis [16]): 0.45
log10CFU/ml (Staphylococcus aureus [17]): -0.07
fT>MIC (Enterococcus faecalis [18]): 8.08%
Vd [19]: 89.3 L
half-life (in vivo): 6.18 h
Vd [20]: 100 L
ABBC (Enterococcus faecalis [21]): -1.49 log10CFU/ml.hr
log10CFU/ml (Staphylococcus aureus [22]): -0.24
log10CFU/ml (Staphylococcus aureus [23]): -0.81
log10CFU/ml (Enterococcus faecalis [24]): 0.25
AUBC [25]: 229.4 log10CFU/ml.hr
fT>MIC [26]: 66.6%
Cmax [27]: 4380 ng/mL
